Experimental data taken from ChEMBL document CHEMBL1140695, “Endomorphin-2 with a beta-turn backbone constraint retains the potent micro-opioid receptor agonist properties” (J Med Chem, 2008).

Experiments:
[1] = Stability in rat brain assessed as half life; assay type: ADME, tissue-based
Outline: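 Peptides incubated in rat brain homogenate lacking cerebellum. Digestion mixtures analysed by RP-HPLC; velocity constants and half-lives calculated assuming pseudo-first-order kinetics.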

[2] = target: Delta-type opioid receptor (Rattus norvegicus, UniProt P33533); assay: Displacement of [3H]deltorphin 2 from delta opioid receptor in Wistar rat brain after 45 mins
Delta-type opioid receptor, sequence (P33533 whole entry): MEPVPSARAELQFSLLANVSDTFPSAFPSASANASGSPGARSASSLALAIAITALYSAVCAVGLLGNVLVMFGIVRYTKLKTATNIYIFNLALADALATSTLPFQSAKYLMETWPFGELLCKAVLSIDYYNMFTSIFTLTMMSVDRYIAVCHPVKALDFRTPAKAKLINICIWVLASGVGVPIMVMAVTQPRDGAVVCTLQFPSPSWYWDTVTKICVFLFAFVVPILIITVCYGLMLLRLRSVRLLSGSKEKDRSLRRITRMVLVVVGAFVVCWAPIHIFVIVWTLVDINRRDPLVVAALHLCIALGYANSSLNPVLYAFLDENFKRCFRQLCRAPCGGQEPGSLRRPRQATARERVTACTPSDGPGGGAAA
Outline: (§1)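 Radioligand binding on a crude membrane fraction of Wistar rat forebrain.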

Mu-type opioid receptor [3] = target: Mu-type opioid receptor (Rattus norvegicus, UniProt P33535); assay: Displacement of [3H]DAMGO from mu opioid receptor in Wistar rat brain after 45 mins; outline: as §1
Mu-type opioid receptor (Rattus norvegicus, UniProt P33535), sequence (P33535 whole entry): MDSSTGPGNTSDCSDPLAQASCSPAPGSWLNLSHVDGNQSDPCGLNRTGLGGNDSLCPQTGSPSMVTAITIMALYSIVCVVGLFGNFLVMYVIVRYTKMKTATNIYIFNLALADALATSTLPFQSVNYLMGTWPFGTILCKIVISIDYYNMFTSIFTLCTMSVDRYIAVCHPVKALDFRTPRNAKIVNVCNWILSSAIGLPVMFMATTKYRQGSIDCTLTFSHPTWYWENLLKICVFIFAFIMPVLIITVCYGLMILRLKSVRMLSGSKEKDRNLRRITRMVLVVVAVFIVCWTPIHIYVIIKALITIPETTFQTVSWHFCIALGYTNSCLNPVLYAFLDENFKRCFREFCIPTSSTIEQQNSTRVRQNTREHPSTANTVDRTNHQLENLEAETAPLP

[4] = target: Mu-type opioid receptor (Rattus norvegicus) (UniProt P33535); assay: Agonist activity at mu opioid receptor in rat brain assessed as maximal stimulation of [35S]GTP-gamma-S binding relative to basal level; assay type: functional, tissue-based
Mu-type opioid receptor (Rattus norvegicus), sequence (P33535 whole entry): as above
Outline: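 [35S]GTPγS binding in rat brain membrane fractions, reversal tested with naloxone 1 µM.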

Mu-type opioid receptor [5] = target: Mu-type opioid receptor (Mus musculus, UniProt P42866); assay: Agonist activity at mu opioid receptor in NMRI mouse vas deferens assessed as inhibition of electrically-stimulated muscle contraction; assay type: functional, tissue-based
Mu-type opioid receptor (Mus musculus, UniProt P42866), sequence (P42866 whole entry): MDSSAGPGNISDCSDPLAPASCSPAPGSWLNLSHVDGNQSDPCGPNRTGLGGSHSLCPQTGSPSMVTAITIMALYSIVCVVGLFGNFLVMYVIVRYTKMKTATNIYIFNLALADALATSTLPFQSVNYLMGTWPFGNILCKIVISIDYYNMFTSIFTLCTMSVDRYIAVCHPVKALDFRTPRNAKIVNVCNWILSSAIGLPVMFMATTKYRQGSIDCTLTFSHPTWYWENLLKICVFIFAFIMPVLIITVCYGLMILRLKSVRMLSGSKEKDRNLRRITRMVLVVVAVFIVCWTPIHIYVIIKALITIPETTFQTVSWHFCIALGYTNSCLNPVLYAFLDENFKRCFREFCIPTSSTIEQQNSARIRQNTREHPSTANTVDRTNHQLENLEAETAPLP
Outline: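 Mouse vas deferens preparation; agonist potency. Values are means ± S.E.M of 3–7 independent duplicate experiments.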

[6] = target: Mu-type opioid receptor (Rattus norvegicus) (UniProt P33535); conditions: Brain
[7] = target: Mu-type opioid receptor (Homo sapiens) (UniProt P35372); conditions: CHO
Mu-type opioid receptor (Homo sapiens), sequence (P35372 whole entry): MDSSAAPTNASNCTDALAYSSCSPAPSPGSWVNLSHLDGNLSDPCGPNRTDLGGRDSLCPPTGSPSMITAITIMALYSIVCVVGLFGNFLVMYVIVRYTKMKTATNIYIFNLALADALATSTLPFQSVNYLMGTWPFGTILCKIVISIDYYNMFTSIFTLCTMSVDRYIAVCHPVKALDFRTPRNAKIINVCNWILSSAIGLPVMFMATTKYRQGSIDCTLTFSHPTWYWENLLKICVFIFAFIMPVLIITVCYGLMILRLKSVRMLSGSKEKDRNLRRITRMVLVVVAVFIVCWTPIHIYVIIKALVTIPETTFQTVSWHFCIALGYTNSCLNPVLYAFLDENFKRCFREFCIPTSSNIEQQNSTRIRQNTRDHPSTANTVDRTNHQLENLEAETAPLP

## NC(=O)[C@H](Cc1ccccc1)NC(=O)[C@H](Cc1ccccc1)NC(=O)[C@@H]1CCCN1C(=O)[C@@H](N)Cc1ccc(O)cc1 [ENDOMORPHIN 2]
[1]
  half-life: 0.0633 h

## NC(=O)[C@H](Cc1ccccc1)NC(=O)CN1Cc2ccccc2C[C@H](NC(=O)[C@@H](N)Cc2ccc(O)cc2)C1=O
[1]
  half-life: 0.0117 h
[2]
  Ki: 0.778 nM
Mu-type opioid receptor [3]
  Ki: 0.373 nM

## NC(=O)[C@H](Cc1ccccc1)NC(=O)CN1Cc2ccccc2C[C@@]2(CCCN2C(=O)[C@@H](N)Cc2ccc(O)cc2)C1=O
[1]
  half-life: > 24 h
[2]
  Ki: 2.31 nM
Mu-type opioid receptor [3]
  Ki: 8.73 nM

## NC(=O)[C@H](Cc1ccccc1)NC(=O)CN1Cc2ccccc2C[C@@H](NC(=O)[C@@H](N)Cc2ccc(O)cc2)C1=O
[1]
  half-life: 3.3 h
[2]
  Ki: 2.96 nM
Mu-type opioid receptor [3]
  Ki: 2.25 nM

## CN1CC[C@]23c4c5ccc(O)c4O[C@H]2[C@@H](O)C=C[C@H]3[C@H]1C5
[4]
  Emax: 134%

## C[C@@H](NC(=O)[C@@H](N)Cc1ccc(O)cc1)C(=O)NCC(=O)N(C)[C@@H](Cc1ccccc1)C(=O)NCCO
[4]
  Emax: 169%

## NC(=O)[C@H](Cc1ccccc1)NC(=O)CN1Cc2ccccc2C[C@]2(CCCN2C(=O)[C@@H](N)Cc2ccc(O)cc2)C1=O
Mu-type opioid receptor [5]
  IC50: 49.8 nM
[6]
  Log10ED50: 6.74
[4]
  Emax: 134%
[1]
  half-life: > 24 h
[2]
  Ki: > 10 nM
[7]
  Log10ED50: 6.88
Mu-type opioid receptor [3]
  Ki: 0.0293 nM
